Experimental data published in ChEMBL document CHEMBL1152670, “Synthesis and in vitro evaluation of aspartate transcarbamoylase inhibitors” (Bioorg Med Chem, 2009).
Active and inactive are the calls of the source. The rule behind the calls is not given here.

Key:
[1] = Inhibition of histidine-tagged Escherichia coli ATCase catalytic domain assessed as N-carbamoyl-L-aspartate formation by colorimetric assay
Method in brief: (§1)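 E. coli His-tagged C3 (catalytic subunit) ATCase, purified from pEK17/EK1104, at 75 ng/mL. Assay at room temperature in 0.1 M Tris-acetate pH 8.3 with 10 mM L-aspartate. […] N-carbamoyl-L-aspartate formation was read colorimetrically. Ki and inhibition mode were taken from the kinetics.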

Escherichia coli [2] = assay: Ratio of compound Ki to N-phosphonacetyl-L-aspartate Ki for histidine-tagged Escherichia coli ATCase catalytic domain
Escherichia coli [3] = assay: Inhibition of histidine-tagged Escherichia coli ATCase catalytic domain assessed as N-carbamoyl-L-aspartate formation at 0.5 to 6 uM by colorimetric assay
Method in brief: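 E. coli His-tagged C3 ATCase catalytic subunit (75 ng/mL), purified from strain/plasmid pEK17/EK1104, run at room temperature in 0.1 M Tris-acetate pH 8.3 with 10 mM L-aspartate. N-carbamoyl-L-aspartate formation read colorimetrically. […] Ki and inhibition mode derived from these kinetics.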

Escherichia coli [4] = assay: Ratio of compound Ki to (2S)-2-(2-(hydroxy(hydroxymethyl)phosphoryl)acetamido)succinic acid Ki for histidine-tagged Escherichia coli ATCase catalytic domain
[5] = Uncompetitive inhibition of histidine-tagged Escherichia coli ATCase catalytic domain assessed as N-carbamoyl-L-aspartate formation by colorimetric assay; method in brief: as §1

Row | SMILES | Ki ([1]; read-out: Ki) [µM] | Ratio Ki (Escherichia coli [2]) | also measured
1 | O=C(O)C[C@H](NC(=O)COP(=O)(O)O)C(=O)O | 0.21 | 13 | –
2 | O=C(O)C[C@H](NC(=O)CP(=O)(O)CC(=O)O)C(=O)O | 3.6 | 225 | –
3 | O=C(O)C[C@H](NC(=O)OCP(=O)(O)O)C(=O)O | – | – | Ki [1]: Not Active
4 | O=C(O)C[C@H](NC(=O)CP(=O)(O)O)C(=O)O [PALA] | 0.016 | – | –
5 | O=C(O)C[C@H](NC(=O)CC(C(=O)O)C(=O)O)C(=O)O | – | – | inhibition (Escherichia coli [3]): inactive
6 | O=C(O)C[C@@H](C(=O)O)N1CCP(=O)(O)CC1=O | 1 | 63 | –
7 | O=C(O)C[C@H](NC(=O)CP(=O)(O)CCO)C(=O)O | – | 156 | Ratio Ki (Escherichia coli [4]): 13; Ki [5]: 2.5 µM
8 | O=C(O)C[C@H](NC(=O)NCP(=O)(O)O)C(=O)O | 2.1 | 131 | –
9 | O=C(O)C[C@H](NC(=O)C[PH](=O)O)C(=O)O | 0.42 | 26 | –
10 | O=C(O)C[C@H](NC(=O)C[PH](=O)CO)C(=O)O (some centres not stated) | 0.19 | 12 | –
11 | O=C(O)C[C@@H](C(=O)O)N1CCP(=O)(O)CC1 | – | – | Ki [1]: Not Active
12 | O=C(O)CCC(=O)N[C@@H](CC(=O)O)C(=O)O | – | – | inhibition (Escherichia coli [3]): inactive
13 | O=C(O)CC(=O)N[C@@H](CC(=O)O)C(=O)O | – | – | inhibition (Escherichia coli [3]): inactive
14 | O=C(O)C[C@@H](C(=O)O)N1CP(=O)(O)CC1=O | – | – | Ki [1]: Not Active
